# Calls of active or inactive are those of the source. The rule behind the calls is not given here.
# Key:
# [1] = Photostability of the compound in N,N-dimethylformamide assessed as compound degradation irradiated with 90 mW/cm2 light; format: physicochemical
# [2] = Absorption property of the compound in acetonitrile assessed as absorption coefficient by UV-visible spectrophotometric method; format: physicochemical
# How it was run: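 Electronic absorption spectra recorded by UV-visible spectrophotometry at room temperature. Solvents were chloroform, isopropanol, acetonitrile, DMF, and PBS buffer containing 1% Cremophor EL/1,2-propanediol (10:3, v:v). Chloroform data were referenced to the non-halogenated parent dye.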
# [3] = Induction of singlet oxygen generation in N,N-dimethylformamide assessed as relative rate of DPBF degradation to MB at 1 uM irradiated with 90 mW/cm2 halogen light; format: functional
# How it was run: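 Singlet oxygen generation measured with 1,3-diphenylisobenzofuran (DPBF) as scavenger. The decrease in DPBF absorbance at 411 nm was monitored over time during light irradiation, and the photodegradation rate was calculated.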
# [4] = Stability of the compound in acetonitrile assessed as compound degradation under dark condition; format: physicochemical
# [5] = Drug uptake in mitochondria of human HeLa cells at 5 uM incubated for 2 hrs under dark condition by mito-tracker green FM dye based laser confocal microscopic analysis; format: ADME
# How it was run: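 HeLa cells adhered overnight on glass-bottom dishes and were loaded with 5 μM compound in the dark for 2 h. After PBS washes, cells were stained with Mito-Tracker Green FM 250 nM for 30 min, Lyso-Tracker Green 160 nM for 30 min, or ER-Tracker Green 2 μM for 45 min. Confocal imaging: trackers excited at 488 nm, collected 500–560 nm; compound excited at 633 nm, collected 650–740 nm.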
# HeLa [6] = assay: Induction of apoptosis in human HeLa cells assessed as viable cells at 40 nM preincubated for 3 hrs followed by 54 J/cm2 light irradiation and measured after 24 hrs by Annexin-V-FITC/propidium iodide staining based flow cytometry (reference value: 90.74%); format: functional; conditions: light or radiation study, read-out: Activity
# How it was run: (§1)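 HeLa cells in six-well plates were exposed to compound for 3 h, irradiated (λ > 590 nm), and incubated 24 h at 37 °C. Cells were then harvested, washed with PBS, and stained with annexin V-FITC/PI for 20 min at room temperature before immediate flow cytometry. Untreated, unirradiated cells served as control.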
# HeLa [7] = assay: Induction of apoptosis in human HeLa cells assessed as late apoptotic cells at 40 nM preincubated for 3 hrs followed by 54 J/cm2 light irradiation and measured after 24 hrs by Annexin-V-FITC/propidium iodide staining based flow cytometry (reference value: 5.92%); format: functional; how it was run: as §1
# HeLa [8] = assay: Induction of apoptosis in human HeLa cells assessed as viable cells at 200 nM preincubated for 3 hrs followed by 27 J/cm2 light irradiation and measured after 24 hrs by Annexin-V-FITC/propidium iodide staining based flow cytometry (reference value: 90.74%); format: functional; conditions: light or radiation study, read-out: Activity; how it was run: as §1
# HeLa [9] = assay: Induction of apoptosis in human HeLa cells assessed as early apoptotic cells at 200 nM preincubated for 3 hrs followed by 27 J/cm2 light irradiation and measured after 24 hrs by Annexin-V-FITC/propidium iodide staining based flow cytometry (reference value: 0.54%); format: functional; how it was run: as §1
# HeLa [10] = assay: Induction of apoptosis in human HeLa cells assessed as late apoptotic cells at 200 nM preincubated for 3 hrs followed by 27 J/cm2 light irradiation and measured after 24 hrs by Annexin-V-FITC/propidium iodide staining based flow cytometry (reference value: 5.92%); format: functional; how it was run: as §1
# HeLa [11] = assay: Induction of apoptosis in human HeLa cells assessed as necrotic cells at 200 nM preincubated for 3 hrs followed by 27 J/cm2 light irradiation and measured after 24 hrs by Annexin-V-FITC/propidium iodide staining based flow cytometry (reference value: 2.8%); format: functional; how it was run: as §1
# HeLa [12] = assay: Induction of apoptosis in human HeLa cells assessed as late apoptotic cells at 200 nM preincubated for 3 hrs followed by 54 J/cm2 light irradiation and measured after 24 hrs by Annexin-V-FITC/propidium iodide staining based flow cytometry (reference value: 5.92%); format: functional; how it was run: as §1
# HeLa [13] = assay: Induction of apoptosis in human HeLa cells assessed as necrotic cells at 200 nM preincubated for 3 hrs followed by 54 J/cm2 light irradiation and measured after 24 hrs by Annexin-V-FITC/propidium iodide staining based flow cytometry (reference value: 2.8%); format: functional; how it was run: as §1
# HeLa [14] = assay: Induction of reactive oxygen species generation in human HeLa cells incubated for 3 hrs prior to H2DCFDA addition for 20 mins followed by 54 J/cm2 light irradiation by confocal scanning microscopic analysis; format: functional, cell-based
# How it was run: (§2)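 HeLa cells were exposed to 0.004, 0.02, 0.10, 0.5 or 2.5 μM for 3 h, washed, and loaded with H2DCFDA 10 μM in PBS for 20 min at 37 °C. After washing, cells in PBS were irradiated with 54 J/cm² (λ > 590 nm) or kept dark. Fluorescence was read by confocal microscopy and by plate reader (ex 485/em 538 nm).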
# HeLa [15] = assay: Induction of reactive oxygen species generation in human HeLa cells at 0.004 to 2.5 uM incubated for 3 hrs under dark condition by confocal scanning microscopic analysis; format: cell-based; conditions: dose 0.004-2.5 µM; how it was run: as §2
# HeLa [16] = assay: Induction of reactive oxygen species generation in human HeLa cells at 0.004 to 2.5 uM incubated for 3 hrs prior to H2DCFDA addition for 20 mins followed by 54 J/cm2 light irradiation by microplate reader analysis; format: functional, cell-based; conditions: dose microM 0.004-2.5, time 3.0 hrs; how it was run: as §2
# HeLa [17] = assay: Induction of reactive oxygen species generation in human HeLa cells at 2.5 uM incubated for 3 hrs prior to H2DCFDA addition for 20 mins followed by 54 J/cm2 light irradiation by microplate reader analysis relative to dark treated cells; format: functional; how it was run: as §2
# [18] = Drug uptake in Balb/c nu/nu mouse xenografted with human HeLa cells at 2 mg/kg, iv measured up to 3 hrs by fluorescence imaging analysis; format: ADME, organism-based; conditions: in vivo
# How it was run: (§3)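 Female Balb/c nu/nu mice bore subcutaneous HeLa tumors (5×10^6 cells, right back) and received 2 mg/kg via tail vein. Living mice were imaged under isoflurane at time points (ex 680/em 720 nm, 1 s exposure). At set times mice were euthanized and heart, liver, spleen, lungs, kidneys and tumor imaged ex vivo; ROI quantified, mean ± SD, n = 3.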
# [19] = Drug uptake in human HeLa cells xenografted Balb/c nu/nu mouse liver at 2 mg/kg, iv measured within 1 hr by fluorescence imaging analysis; format: ADME, organism-based; conditions: in vivo; how it was run: as §3
# [20] = Drug uptake in human HeLa cells xenografted Balb/c nu/nu mouse lung at 2 mg/kg, iv measured within 1 hr by fluorescence imaging analysis; format: ADME, organism-based; conditions: in vivo; how it was run: as §3
# [21] = Drug uptake in human HeLa cells xenografted Balb/c nu/nu mouse kidney at 2 mg/kg, iv measured within 1 hr by fluorescence imaging analysis; format: ADME, organism-based; conditions: in vivo; how it was run: as §3
# [22] = Toxicity in human HeLa cells xenografted Balb/c nu/nu mouse assessed as body weight loss at 2 mg/kg, iv pretreated for 15 mins followed by 54 J/cm2 light irradiation for 10 mins and measured for 24 days; format: organism-based; conditions: in vivo, 0.25 h
# How it was run: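 Female Balb/c nu/nu mice (18-22 g) carried subcutaneous HeLa cells (about 5×10^6, right back) and were treated on day 7 at a tumor volume of 80-100 mm³. Five mice per group received a tail-vein dose; saline controls were also irradiated. Fifteen minutes later the tumor was irradiated once with a 75 W halogen lamp (590 nm cut-on, 90 mW/cm², 10 min), without anaesthesia. Body weight was recorded every other day.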
compound,measurement,setting,value
COc1ccc(C2=[N+]3C(=Nc4c(-c5ccccc5)cc(-c5ccc(OC)cc5)n4[B-]3(F)F)C(c3ccccc3)=C2I)cc1,Stabilty,[1],Unstable
same,Activity,[2],59300 M⁻¹ cm⁻¹
same,fold change (FC),[3],1.3
same,Stabilty,[4],Unstable
same,Drug uptake,[5],Active
same,viability at 0.04 µM,HeLa [6],77.3%
same,Activity,HeLa [7],10.31%
same,viability at 0.2 µM,HeLa [8],42.9%
same,Activity,HeLa [9],20.46%
same,Activity,HeLa [10],14.98%
same,Activity,HeLa [11],21.64%
same,Activity,HeLa [12],8.6%
same,Activity,HeLa [13],2.22%
same,Activity,HeLa [14],Dose-dependent effect
same,Activity,HeLa [15],Non-Toxic
same,Activity,HeLa [16],Active
same,fold change (FC),HeLa [17],77
same,Drug uptake,[18],Active
same,Drug uptake,[19],Active
same,Drug uptake,[20],Active
same,Drug uptake,[21],Active
same,Activity,[22],Non-Toxic
